In the library only some 3.7% were active in any assay of this set; here they are far more common.
CHO parental Ca: ATP-evoked calcium signal inhibitors, parental CHO, primary screen, counter-screen for OX1R antagonist project, cell-based, fluorescence, Fluo-8 calcium dye; 330,000 tested, 0.63% active; inhibition, % at 5.6 µM; parental CHO-K1, ATP-induced calcium, Fluo-8 fluorescence;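 active = inhibition above that plate's mean sample inhibition plus 3 SD, cut at about 26% in these data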
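Assay system: parental CHO cells; Read-out basis: percent inhibition of ATP-evoked calcium rise, normalized to controls; Benchmarks: ATP and no-ATP DMSO wells; Compound dosing: single nominal dose of 5.6 µM per compound; Signal: Fluo-8 calcium dye fluorescence; Also added: ATP as calcium-mobilizing challenge; Repeats: singlicate.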
OX1R antag-1: OX1R (HCRTR1) antagonists, primary screen, fluorescence, CHO/OX1R cells, Fluo-8 calcium, orexin A; AID 434989, 2010; Orexin/Hypocretin receptor type 1 (Homo sapiens), O43613; inhibition, % at 5 µM; Fluo-8 calcium fluorescence; 330,000 tested, 0.43% active;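 active = inhibition above its plate's threshold, mean inhibition of all tested compounds on the plate plus 3 SD, cut at about 37% in these data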
GPR7 antagonist: GPR7 receptor antagonists, primary screen, cell-based, fluorescence, single concentration. GPR7-expressing cells, fluorescence antagonist assay. inhibition, % at 4.4 µM. 290,000 tested, 1.1% active. AID 1861, 2009; in the data active = inhibition above about 16%, passing the limit was not always enough;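 note: cells stimulated with the agonist NPW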
Target sequence (P48145 whole entry, looked up): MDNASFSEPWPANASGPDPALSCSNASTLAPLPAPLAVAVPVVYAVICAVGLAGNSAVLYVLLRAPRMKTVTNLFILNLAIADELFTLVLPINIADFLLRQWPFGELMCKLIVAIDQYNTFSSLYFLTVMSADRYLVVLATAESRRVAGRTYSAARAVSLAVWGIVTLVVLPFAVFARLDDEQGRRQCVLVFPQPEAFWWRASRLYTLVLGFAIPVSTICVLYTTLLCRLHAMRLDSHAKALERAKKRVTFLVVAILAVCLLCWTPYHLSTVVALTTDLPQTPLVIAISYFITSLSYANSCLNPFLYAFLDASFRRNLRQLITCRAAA
OX1R antag-2: antagonists of human orexin 1 receptor (OX1R). Orexin/Hypocretin receptor type 1 (Homo sapiens), O43613. OX1R-expressing cells, FRET antagonist read-out. inhibition, % at 6.6 µM. 330,000 tested, 1.8% active. AID 485270, 2010; in the data active = inhibition mostly above about 38%, no sharp cut-off; inactive = mostly below about 40%
EP2 modulator: EP2 receptor modulators, cAMP readout, primary screen, cell-based, HTRF cAMP, PGE2 stimulation | Prostaglandin E2 receptor EP2 subtype (Homo sapiens), P43116 | EP2-expressing cells, cAMP HTRF FRET, PGE2 co-stimulation | induction, % at 25 µM | 260,000 tested, 0.83% active | AID 940, 2007;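 active = compounds whose cAMP rise, as percent of the full-agonist control response, exceeds 60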;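 note: rat C6 glioma line stably carrying human EP2 under a CMV promoter; the protocol text gives 20 µM as final concentration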
Target sequence (P43116 whole entry, looked up): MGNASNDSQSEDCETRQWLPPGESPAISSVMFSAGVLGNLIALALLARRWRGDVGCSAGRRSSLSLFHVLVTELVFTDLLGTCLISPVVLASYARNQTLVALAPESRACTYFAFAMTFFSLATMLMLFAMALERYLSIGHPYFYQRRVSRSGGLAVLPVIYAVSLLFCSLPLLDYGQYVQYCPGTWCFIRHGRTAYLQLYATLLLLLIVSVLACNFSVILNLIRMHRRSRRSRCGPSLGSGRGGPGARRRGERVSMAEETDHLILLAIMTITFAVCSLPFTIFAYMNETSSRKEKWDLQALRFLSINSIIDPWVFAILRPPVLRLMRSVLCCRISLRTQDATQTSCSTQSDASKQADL
EP2 antag: human EP2 receptor antagonists, primary screen, TR-FRET cAMP, C6 glioma cells | Prostaglandin E2 receptor EP2 subtype (Homo sapiens), P43116 | 260,000 tested, 0.52% active | C6 glioma cells expressing human EP2; cells stimulated with saturating PGE2 | inhibition, % at 25 µM | AID 1422, 2008;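 active = percent inhibition above 40 after rounding to a whole number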;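 note: rat C6 glioma host cells with rolipram phosphodiesterase inhibitor present; the protocol text gives 20 µM as final concentration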
GPR7 antag cf: GPR7 receptor antagonists, confirmation, cell-based, fluorescence, single concentration. shares compounds with GPR7 antagonist. GPR7-expressing cells, calcium fluorescence antagonist mode. inhibition, % at 4.4 µM. AID 1952, 2009. 2,400 tested, 52% active; in the data active = inhibition above about 24%;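 note: stimulated with the GPR7 agonist NPW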
MCHR1 antagonist: MCHR1 antagonists in cells, counter-screen for GPR7 antagonist project, cell-based, fluorescence, human | MCHR1-expressing cells, fluorescence antagonist assay | AID 2148, 2009 | 2,400 tested, 62% active | inhibition, % at 4.4 µM | shares compounds with GPR7 antagonist; in the data active = inhibition above about 22%
Of the large screens only hits and unclear results are named; the others gave an inactive call (follow-up assays come after a bar, where shown).

COc1ccc(N=C2S/C(=C\c3ccc(Cl)c([N+](=O)[O-])c3)C(=O)N2CCN(C)C)cc1	GPR7 antagonist 48 (no result: EP2 modulator, EP2 antag) | GPR7 antag cf 65 | MCHR1 antagonist 59
CN(C)Cc1nc2ccccc2c(=O)n1Cc1nc(-c2cccc([N+](=O)[O-])c2)cs1	none
COCCn1c(=S)[nH]c2cc(C(=O)N3CCN(c4cccc(Cl)c4)CC3)ccc2c1=O	none (no result: EP2 modulator, EP2 antag)
C=CCN(C(=O)CNC(=O)c1cccs1)C(C(=O)NC1CCCC1)c1cccs1 (stereo unspecified)	none (no result: CHO parental Ca, OX1R antag-1, GPR7 antagonist, OX1R antag-2)
COc1ccc(C2Nc3ccccc3C(=O)N2Cc2ccco2)cc1COc1ccccc1F (stereo unspecified)	GPR7 antagonist 26 | GPR7 antag cf 25 | MCHR1 antagonist 36
Cn1c(CN2CCOCC2)nnc1SCc1ccccc1	none
CC(=O)NCCc1c(C)n(Cc2ccccc2)c2ccccc12	none (no result: EP2 modulator, EP2 antag)
COc1ccccc1OCC(=O)N(Cc1nc(-c2ccc(Cl)cc2)no1)C(C)C	none
CC(Oc1ccc(Cl)cc1)C(=O)Nc1ccc(S(=O)(=O)Nc2nccs2)cc1 (stereo unspecified)	GPR7 antagonist 24 (no result: EP2 modulator, EP2 antag) | GPR7 antag cf inactive | MCHR1 antagonist inactive
CN(Cc1ccccc1)C(=O)c1ccccc1-c1ccccc1	GPR7 antagonist 69 | GPR7 antag cf inactive | MCHR1 antagonist inactive
Cc1ccc(C)c(NC(=O)c2ccc(N(C)S(C)(=O)=O)cc2)c1	none
C=CCc1cc(Cl)ccc1OCCOCCN(C)C	GPR7 antagonist 39.9 | GPR7 antag cf inactive | MCHR1 antagonist inactive
Nc1ccccc1-c1nc2ccccc2s1	none
Clc1ccc(-c2c[n+](Cc3ccc(Cl)cc3Cl)c3n2CCCCC3)cc1	GPR7 antagonist 23 | GPR7 antag cf 26 | MCHR1 antagonist 27
COc1cc(/C=C/c2nc(-c3ccccc3O)n[nH]2)cc(OC)c1OC	GPR7 antagonist 22 | GPR7 antag cf 33 | MCHR1 antagonist 57
O=C(O)[C@H]1CN(C(=O)c2ccco2)C[C@@H]1c1ccccc1F	none (no result: CHO parental Ca, OX1R antag-1, GPR7 antagonist, OX1R antag-2, EP2 antag)
COc1cccc2sc(N(CCCN(C)C)C(=O)c3ccc(S(=O)(=O)N4CCCc5ccccc54)cc3)nc12	GPR7 antagonist 35 (no result: EP2 modulator, EP2 antag) | GPR7 antag cf 50 | MCHR1 antagonist 41
CCc1ccc(S(=O)(=O)/N=C2\C=C(Nc3ccc(O)cc3)C(=O)c3ccccc32)cc1	none (no result: EP2 modulator, EP2 antag)
COc1cc(C(=O)O/N=C2\C=CC(=O)C(C)=C2)cc(OC)c1OC	none
CCOC(=O)c1sc(NC(=O)CC(C)c2ccccc2)nc1C (stereo unspecified)	GPR7 antagonist 34.0 (no result: EP2 modulator, EP2 antag) | GPR7 antag cf 37.3 | MCHR1 antagonist 27.7
COc1ccc(CCn2c(SCCN3CCCCC3)nc3ccccc3c2=O)cc1OC	GPR7 antagonist 36 | GPR7 antag cf 30 | MCHR1 antagonist 35
CCC(=O)N(CCC1(C(C)C)CCOC(C)(C)C1)C(C)c1cccs1 (stereo unspecified)	GPR7 antagonist 25.0 | GPR7 antag cf inactive | MCHR1 antagonist inactive
O=C(Nc1ccccc1)Nc1ccc2nnsc2c1	GPR7 antagonist 33 | GPR7 antag cf 28 | MCHR1 antagonist 62
N=c1c(C(=O)NC2CCCCC2)cc2c(=O)n3ccccc3nc2n1CC1CCCO1 (stereo unspecified)	GPR7 antagonist 21.1, OX1R antag-2 60.3 (no result: EP2 modulator, EP2 antag) | GPR7 antag cf 27.1 | MCHR1 antagonist inactive
O=S(=O)(Nc1ccc(OC(F)F)cc1)c1ccc(-c2ccon2)s1	none (no result: EP2 modulator, EP2 antag)
COc1ccc(-n2nc(C(=O)NCC(=O)Nc3cc(OC)ccc3OC)c3ccccc3c2=O)cc1	none (no result: EP2 modulator, EP2 antag)
CCCCN(C(=O)c1ccccc1OCc1ccc(F)cc1)c1c(N)n(CCC)c(=O)[nH]c1=O	GPR7 antagonist 30, OX1R antag-2 66 (no result: EP2 modulator, EP2 antag) | GPR7 antag cf inactive | MCHR1 antagonist inactive
CSc1nnc(N2C(=O)C(O)=C(C(=O)c3ccco3)C2c2ccccc2F)s1 (stereo unspecified)	GPR7 antagonist 23 (no result: EP2 modulator, EP2 antag) | GPR7 antag cf inactive | MCHR1 antagonist inactive
Nc1nonc1C(=O)NCCNCc1c(OCc2ccccc2F)ccc2ccccc12	GPR7 antagonist 28.0 | GPR7 antag cf 47.3 | MCHR1 antagonist 68.7
CNCCCOc1ccc(Cl)cc1C(C)(C)C	GPR7 antagonist 25 | GPR7 antag cf 41 | MCHR1 antagonist 48
Cc1ccc(-c2nc3cccnc3s2)cc1NS(=O)(=O)c1ccc2c(c1)OCCO2	none
CCCOc1ccc(C2C(C(=O)c3ccc(C)o3)=C(O)C(=O)N2CCN2CCOCC2)cc1OC (stereo unspecified)	none
CC1CC(C)C[N+](=C2C=C(N3CCCC3)CC(C)(C)C2)C1 (stereo unspecified)	GPR7 antagonist 49.6 (no result: CHO parental Ca, OX1R antag-1, OX1R antag-2) | GPR7 antag cf 58.0 | MCHR1 antagonist 53.4
O=C(COc1ccccc1F)N1CCc2ccccc2C1	GPR7 antagonist 26 | GPR7 antag cf 34 | MCHR1 antagonist 35
CCn1c(CNc2ccc(Cl)cc2)nnc1SCCN1CCCCC1	none (no result: GPR7 antagonist) | MCHR1 antagonist inactive
O=C(CCC1CC(=O)Nc2ccccc21)NCc1ccc(F)cc1 (stereo unspecified)	GPR7 antagonist 33 | GPR7 antag cf inactive | MCHR1 antagonist 23
CC1(C)CC(NC(=O)c2ccccc2Cl)CC(C)(C)N1	none
COc1ccc(S(=O)(=O)N2CCCN(CC(=O)Nc3ccccc3F)CC2)cc1	GPR7 antagonist 30 (no result: EP2 modulator, EP2 antag) | GPR7 antag cf inactive | MCHR1 antagonist 42
COCCSc1ccccc1C(=O)Nc1ccncc1	GPR7 antagonist 57.0 | GPR7 antag cf inactive | MCHR1 antagonist inactive
COc1ccc(Nc2sc(C(=O)c3ccc(Cl)cc3)c(N)c2C(=O)Nc2ccccc2OC)cc1	CHO parental Ca 71, OX1R antag-1 101, GPR7 antagonist 71 | GPR7 antag cf 93 | MCHR1 antagonist 100
COc1ccc(C(=O)Nc2sc3c(c2C(=O)NC2CCS(=O)(=O)C2)CCCC3)cc1 (stereo unspecified)	none (no result: CHO parental Ca, OX1R antag-1, GPR7 antagonist, OX1R antag-2)
COc1ccc(N2CCN(C(=O)c3cc(C4CC4)nn3-c3ccccc3)CC2)cc1	none (no result: GPR7 antagonist, EP2 modulator, EP2 antag)
O=C(Nc1ccc(C(=O)O)cc1)Nc1cccc([N+](=O)[O-])c1	none
COc1cc(CNC(C)(C)CO)cc(Br)c1OCc1ccc(Cl)cc1Cl	GPR7 antagonist 29.5 | GPR7 antag cf 57.5 | MCHR1 antagonist 57.1

Source: PubChem BioAssay
